Test results published in ChEMBL document CHEMBL3784931, “Synthesis and evaluation of novel angiotensin II receptor 1 antagonists as anti-hypertension drugs” (Bioorg Med Chem, 2016).

Target: T1, Type-1 angiotensin II receptor A (Rattus norvegicus, UniProt P25095)
T1 sequence (P25095 whole entry): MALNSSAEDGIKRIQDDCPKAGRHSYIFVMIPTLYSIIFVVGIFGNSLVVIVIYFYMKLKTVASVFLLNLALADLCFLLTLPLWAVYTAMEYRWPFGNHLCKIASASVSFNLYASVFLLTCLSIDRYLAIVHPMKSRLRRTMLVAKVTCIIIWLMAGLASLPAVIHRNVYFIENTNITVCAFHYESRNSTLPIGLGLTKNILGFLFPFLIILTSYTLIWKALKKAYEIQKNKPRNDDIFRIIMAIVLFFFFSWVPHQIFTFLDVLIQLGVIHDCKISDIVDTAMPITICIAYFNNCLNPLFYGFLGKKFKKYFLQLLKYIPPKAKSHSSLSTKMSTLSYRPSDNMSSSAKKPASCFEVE
Test: Displacement of [125I]-Ang II from Angiotensin 2 type-1A receptor in rat vascular smooth muscle cells after 150 mins by gamma counting method
How it was run: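 Rat vascular smooth muscle cells (passages 3–6) were seeded at 10⁶ cells/well and grown at 37 °C in 5% CO₂. Nonspecific binding was taken with 1 µM Ang II. Cells were washed three times, lysed 10 min in 0.1 M NaOH, and bound radioactivity was gamma counted.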

- IC50: 5.94 nM
- Ki: 4.3 nM
SMILES: CCCCc1nc(Cl)c(CO)n1Cc1ccc(-c2ccccc2-c2noc(=O)[nH]2)cc1
